Results: ChEMBL document CHEMBL4346672, “Antimicrobial and KPC/AmpC inhibitory activity of functionalized benzosiloxaboroles” (Eur J Med Chem, 2019)
In brackets after ≈: the same amount, converted by molar mass.

Key:
[1] = Dissociation constant, pKa2 of compound in 0.1 M NaOH by potentiometric analysis; assay type: physicochemical
[2] = system: Stenotrophomonas maltophilia; test: Bactericidal activity against Stenotrophomonas maltophilia ATCC 13637 measured after 18 hrs by CLSI broth dilution method; assay type: functional; details: ATCC 13637, 18 h
Outline: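 Strains stored at -80 °C and subcultured twice on tryptic soy agar before testing. Compounds dissolved in DMSO. […] MBC then determined per CLSI recommendations.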

[3] = biological target: Class A carbapenemase KPC-2 (Escherichia coli) (UniProt A8DS27); test: Inhibition of beta lactamase KPC-2 in Escherichia coli 76 assessed as potentiation of meropenem-induced antibacterial activity by measuring meropenem MIC at 16 mg/L incubated for 18 hrs by broth dilution method (reference value: >[…] mg/L)
[4] = system: Escherichia coli; test: Inhibition of beta lactamase KPC-3 in Escherichia coli 82 TR assessed as potentiation of ceftazidime-induced antibacterial activity by measuring ceftazidime MIC at 16 mg/L incubated for 18 hrs by broth dilution method (reference value: […] mg/L)
[5] = system: Klebsiella pneumoniae; test: Inhibition of beta lactamase KPC-3 in Klebsiella pneumoniae 83 assessed as potentiation of meropenem-induced antibacterial activity by measuring meropenem MIC at 16 mg/L incubated for 18 hrs by broth dilution method (reference value: […] mg/L)
[6] = system: Pseudomonas aeruginosa; test: Inhibition of beta lactamase VIM in Pseudomonas aeruginosa 698 assessed as potentiation of ceftazidime-induced antibacterial activity by measuring ceftazidime MIC at 16 mg/L incubated for 18 hrs by broth dilution method (reference value: […] mg/L)
[7] = system: Pseudomonas aeruginosa; test: Inhibition of beta lactamase AmpC in Pseudomonas aeruginosa MUW 700 assessed as potentiation of ceftazidime-induced antibacterial activity by measuring diameter of zone inhibition at 0.3 mg incubated for 18 hrs in presence of 30 ug ceftazidime by CLSI disc diffusion method (Rvb=11 mm)
Outline: (§1)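 AmpC combination disc test on Mueller-Hinton agar, following EUCAST guidance and Yagi et al. Inhibition zones were compared between a CAZ-30 disc and a ceftazidime disc plus agent or PBA, each at 0.3 mg per disc. Plates were incubated at 35 °C for 18 h. A zone difference of at least 5 mm was counted as inhibition.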

[8] = system: Acinetobacter baumannii; test: Inhibition of beta lactamase OXA-24 in Acinetobacter baumannii 181 assessed as potentiation of ceftazidime-induced antibacterial activity by measuring ceftazidime MIC at 16 mg/L incubated for 18 hrs by broth dilution method (reference value: >[…] mg/L)
[9] = system: Klebsiella pneumoniae ATCC BAA-1705; test: Inhibition of beta lactamase KPC in Klebsiella pneumoniae ATCC BAA 1705 assessed as potentiation of meropenem-induced antibacterial activity by measuring diameter of zone inhibition at 0.3 mg incubated for 18 hrs in presence of 10 ug meropenem by CLSI disc diffusion method (Rvb=[…] mm)
[10] = system: Klebsiella pneumoniae; test: Inhibition of beta lactamase KPC-2 in Klebsiella pneumoniae 75 assessed as potentiation of meropenem-induced antibacterial activity by measuring meropenem MIC at 16 mg/L incubated for 18 hrs by broth dilution method (reference value: […] mg/L)
[11] = system: Klebsiella pneumoniae; test: Inhibition of beta lactamase KPC-3 in Klebsiella pneumoniae 81 assessed as potentiation of meropenem-induced antibacterial activity by measuring meropenem MIC at 16 mg/L incubated for 18 hrs by broth dilution method (reference value: […] mg/L)
[12] = system: Escherichia coli; test: Inhibition of beta lactamase KPC-3 in Escherichia coli 82 TR assessed as potentiation of meropenem-induced antibacterial activity by measuring meropenem MIC at 16 mg/L incubated for 18 hrs by broth dilution method (reference value: 2 mg/L)
[13] = system: Klebsiella pneumoniae ATCC BAA-1705; test: Inhibition of beta lactamase KPC-2 in Klebsiella pneumoniae ATCC BAA 1705 assessed as potentiation of ceftazidime-induced antibacterial activity by measuring ceftazidime MIC at 16 mg/L incubated for 18 hrs by broth dilution method
[14] = system: Escherichia coli; test: Inhibition of beta lactamase CMY-2 in Escherichia coli 77 assessed as potentiation of ceftazidime-induced antibacterial activity by measuring diameter of zone inhibition at 0.3 mg incubated for 18 hrs in presence of 30 ug ceftazidime by CLSI disc diffusion method (Rvb=13 mm); outline: as §1
[15] = system: Pseudomonas aeruginosa; test: Inhibition of beta lactamase AmpC in Pseudomonas aeruginosa 700 assessed as potentiation of ceftazidime-induced antibacterial activity by measuring ceftazidime MIC at 16 mg/L incubated for 18 hrs by broth dilution method (reference value: >[…] mg/L)
[16] = system: Klebsiella pneumoniae; test: Inhibition of beta lactamase SHV-12 in Klebsiella pneumoniae ATCC 700603 assessed as potentiation of ceftazidime-induced antibacterial activity by measuring ceftazidime MIC at 16 mg/L incubated for 18 hrs by broth dilution method (reference value: […] mg/L)
[17] = system: Klebsiella pneumoniae; test: Inhibition of beta lactamase KPC-3 in Klebsiella pneumoniae 81 assessed as potentiation of ceftazidime-induced antibacterial activity by measuring ceftazidime MIC at 16 mg/L incubated for 18 hrs by broth dilution method (reference value: >[…] mg/L)
[18] = system: Klebsiella pneumoniae; test: Inhibition of beta lactamase KPC-2 in Klebsiella pneumoniae 75 assessed as potentiation of ceftazidime-induced antibacterial activity by measuring ceftazidime MIC at 16 mg/L incubated for 18 hrs by broth dilution method (reference value: […] mg/L)
[19] = system: Klebsiella pneumoniae ATCC BAA-1705; test: Inhibition of beta lactamase KPC-2 in Klebsiella pneumoniae ATCC BAA 1705 assessed as potentiation of meropenem-induced antibacterial activity by measuring meropenem MIC at 16 mg/L incubated for 18 hrs by broth dilution method (reference value: […] mg/L)
[20] = system: Pseudomonas aeruginosa; test: Inhibition of beta lactamase OXA-15 in Pseudomonas aeruginosa 852 assessed as potentiation of ceftazidime-induced antibacterial activity by measuring ceftazidime MIC at 16 mg/L incubated for 18 hrs by broth dilution method (reference value: >[…] mg/L)
[21] = system: Acinetobacter baumannii; test: Inhibition of beta lactamase OXA-24 in Acinetobacter baumannii 181 assessed as potentiation of meropenem-induced antibacterial activity by measuring meropenem MIC at 16 mg/L incubated for 18 hrs by broth dilution method (reference value: […] mg/L)
[22] = Cytotoxicity against human MRC5 cells assessed as cell viability at 2 ug/ml incubated for 72 hrs by MTT assay; assay type: cell-based; details: read-out: Activity
Outline: (§2)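 MRC-5 pd30 human fibroblasts grown in MEM with 10% FBS, 2 mM L-glutamine, penicillin/streptomycin and 1% non-essential amino acids at 37 °C, 5% CO2. Exponentially growing cells trypsinized and seeded at 8×10^3 cells/well, then dosed 18 h later with 2-fold dilutions (0.5% DMSO final) for 72 h. MTT (1 mg/ml final) added for 1 h at 37 °C, formazan dissolved in DMSO, OD read at 570 nm. Four replicates, expressed as % viable versus control.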

[23] = Cytotoxicity against human MRC5 cells assessed as cell viability at 4 ug/ml incubated for 72 hrs by MTT assay; assay type: cell-based; details: read-out: Activity; outline: as §2
[24] = Cytotoxicity against human MRC5 cells assessed as cell viability at 0.5 ug/ml incubated for 72 hrs by MTT assay; assay type: cell-based; details: read-out: Activity; outline: as §2

Compound | MBC [2] [µg/mL] | MIC [3] [µg/mL] | MIC [4] [µg/mL] | MIC [5] [µg/mL] | MIC [6] [µg/mL] | inhibition zone (IZ) [7] [mm] | MIC [8] [µg/mL] | inhibition zone (IZ) [9] [mm] | MIC [10] [µg/mL] | MIC [11] [µg/mL] | MIC [12] [µg/mL] | MIC [13] [µg/mL] | inhibition zone (IZ) [14] [mm] | MIC [15] [µg/mL] | MIC [16] [µg/mL] | MIC [17] [µg/mL] | MIC [18] [µg/mL] | MIC [19] [µg/mL] | MIC [20] [µg/mL] | MIC [21] [µg/mL] | further results
C[Si]1(C)OB(O)c2cc(B(O)O)cc(F)c21 | – | – | – | – | – | – | – | – | – | – | – | – | – | – | – | – | – | – | – | – | pKa [1]: 10.2
C[Si]1(C)OB(O)c2ccc(Cl)cc21 | 200 (≈ 941 µM) | – | – | – | – | – | – | – | – | – | – | – | – | – | – | – | – | – | – | – | –
C[Si]1(C)OB(O)c2c(F)c(F)c(F)c(F)c21 | – | > 64 | 32 | 32 | 64 | 11 | > 64 | 13 | 32 | 16 | 2 | 64 | 22 | > 64 | 64 | 64 | 64 | 64 | > 64 | > 64 | –
C[Si]1(C)OB(O)c2ccc(F)c(F)c21 | 400 (≈ 1870 µM) | > 64 | 32 | 32 | 64 | 14 | > 64 | 14 | 32 | 8 | 2 | 64 | 22 | > 64 | 32 | 64 | > 64 | 64 | > 64 | > 64 | viability at 72 h, 2 ug/ml [22]: 113%; viability at 72 h, 4 ug/ml [23]: 111%; viability at 72 h, 0.5 ug/ml [24]: 108%
C[Si]1(C)OB(O)c2ccc(B(O)O)cc21 | – | > 64 | 32 | 8 | 64 | 18 | > 64 | 18 | 16 | 4 | 0.25 | 64 | 22 | 32 | 64 | 64 | 64 | 32 | > 64 | > 64 | viability at 72 h, 2 ug/ml [22]: 124%; viability at 72 h, 4 ug/ml [23]: 129%; viability at 72 h, 0.5 ug/ml [24]: 112%
C[Si]1(C)OB(O)c2cc3c(c(F)c21)COB3O | – | > 64 | 32 | 32 | 64 | 16 | > 64 | 12 | 32 | 8 | 1 | 64 | 20 | > 64 | 32 | 64 | > 64 | 64 | > 64 | > 64 | viability at 72 h, 2 ug/ml [22]: 116%; viability at 72 h, 4 ug/ml [23]: 108%; viability at 72 h, 0.5 ug/ml [24]: 112%; pKa [1]: 8.6
C[Si]1(C)OB(O)c2c(F)c3c(c(F)c21)B(O)OC3 | 400 (≈ 1480 µM) | > 64 | 32 | 32 | 64 | 11 | > 64 | 12 | 32 | 16 | 2 | 64 | 20 | > 64 | 64 | 64 | 64 | 64 | > 64 | > 64 | pKa [1]: 7.8
C[Si]1(C)OB(O)c2ccc(Cl)c(Cl)c21 | 400 (≈ 1620 µM) | – | – | – | – | – | – | – | – | – | – | – | – | – | – | – | – | – | – | – | –
